Assay outcomes from PubChem BioAssay.
Only some compounds are listed: those with a hit (about 2.6% of all), similar ones and a draw of the others.
GSIS activator: GLuc luminescence reporter in INS-1E cells, primary screen for activators of glucose-dependent secretion of insulin; INS-1E GLuc reporter insulin secretion, 2-3 h; activation, % at 16.6 µM; hit rate 0.61% among 370,000;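 active means lowest replicate activation of at least 40%, so every replicate reaches that level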;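 further: 0% = median of neutral control wells and 100% = median of IBMX positive control wells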
DENV2 CPE: inhibitors of DENV2 cytopathic effect, primary screen, cell-based, plate reader, single concentration; DENV2-infected cells, cytopathic effect rescue; CPE inhibition, % at 9.99 µM; hit rate 1.7% among 350,000; AID 651640, 2012; in the data active means CPE inhibition above about 20%, passing the limit was not always enough; tested in BHK-21 cells;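 further: 0% = median of neutral control wells and 100% = median of positive control wells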
miR122 inh: miR-122 Renilla sensor signal increase in Huh7, primary screen, miR-122 inhibitor project, cell-based, single point, plate reader | Huh7 miR-122 Renilla luciferase sensor, 48 h; neutral wells = 0, positive control = 100 | activation (reporter increase), % at 12.5 µM | hit rate 0.3% among 340,000 | AID 602342, 2012;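 active means mean replicate activation score at least 90 and every replicate individually at or above 90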;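 further: higher luciferase means less miR-122 activity so hits act as miR-122 inhibitors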
E-sel inducer: E-selectin induction in HUVECs, primary screen, imaging, HUVEC, immunofluorescence imaging, single point | activation, % at 7.58 µM | P16581 | hit rate 0.37% among 260,000 | normalized: neutral wells 0, TNF-alpha wells 100 | AID 686992, 2013;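 active means mean E-selectin-positive cell signal at least 10% of the positive control, reached in at least 60% of replicates, without over 20% cell loss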
Target sequence (P16581 whole entry, looked up): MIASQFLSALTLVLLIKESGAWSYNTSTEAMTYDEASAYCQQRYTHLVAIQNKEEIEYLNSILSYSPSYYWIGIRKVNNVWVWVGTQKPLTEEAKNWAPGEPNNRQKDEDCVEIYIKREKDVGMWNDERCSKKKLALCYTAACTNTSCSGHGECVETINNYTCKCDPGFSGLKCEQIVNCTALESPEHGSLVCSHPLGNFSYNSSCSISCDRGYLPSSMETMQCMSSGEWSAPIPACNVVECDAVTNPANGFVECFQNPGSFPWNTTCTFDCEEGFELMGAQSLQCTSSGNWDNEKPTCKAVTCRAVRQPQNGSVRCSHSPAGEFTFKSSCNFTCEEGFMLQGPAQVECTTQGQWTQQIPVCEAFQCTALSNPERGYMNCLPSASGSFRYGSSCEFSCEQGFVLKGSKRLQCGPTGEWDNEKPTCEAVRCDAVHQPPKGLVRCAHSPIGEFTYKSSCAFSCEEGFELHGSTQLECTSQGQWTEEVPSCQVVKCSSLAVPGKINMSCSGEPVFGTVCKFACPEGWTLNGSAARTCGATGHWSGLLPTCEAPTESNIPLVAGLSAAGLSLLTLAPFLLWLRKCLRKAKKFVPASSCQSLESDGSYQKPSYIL
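Assay system: HUVEC primary endothelial cells. Input: 3,000 HUVEC seeded per well. Doses: one compound dose added by pin transfer. Read-out basis: % PE-positive cells. Benchmarks: TNF-alpha high, DMSO low. Detection: immunofluorescence imaging. Buffer or medium: EGM-2, gelatin.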
CFTR F508del cor: F508del CFTR correction, initial screen, CFBE line, single point; CFBE cells, YFP halide quenching; stimulated with forskolin plus potentiator P3; % fluorescence drop versus neutral controls; activity (quench increase), % at 7.58 µM; hit rate 0.36% among 350,000; AID 720511, 2013;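 active means mean added fluorescence quench of at least 8% versus neutral control, with both replicates also reaching 8%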;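 further: cells transiently co-express mutant CFTR-F508del with the halide-sensitive YFP; corrector assay measuring rescue of mutant channel to the surface after 24 h compound exposure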
ERAP1 inh: human ERAP1 aminopeptidase inhibitors, primary screen, biochemical, single point, plate reader; hit rate 0.15% among 340,000; inhibition, % at 10.7 µM; Endoplasmic reticulum aminopeptidase 1 (Homo sapiens), Q9NZ08; recombinant ERAP1, Leu-AMC fluorescence, 60 min;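 active means mean replicate inhibition of at least 30%, or all replicates individually reaching that 30% level; inactive means mean below 30% and not every replicate reaching it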;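 further: 0% = neutral control wells and 100% = L-leucinethiol positive control wells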
* = called active by the depositor; [ ] = another dose, or the depositor's remark.

What do the screens show for `N[C@H]1CC[C@@H](CCn2cc(-c3ccccn3)nn2)O[C@H]1CO`?
GSIS activator: 8.2; DENV2 CPE: 0.0; miR122 inh: 1.3[16.7 µM]; E-sel inducer: 0.0; CFTR F508del cor: 2.7; ERAP1 inh: 2.4

What do the screens show for `C[C@@H]1CN([C@H](C)CO)C(=O)c2cc(NC(=O)Cc3ccccc3)ccc2O[C@H]1CN(C)C(=O)NC1CCCCC1`?
GSIS activator: 5.0; DENV2 CPE: -8.0; miR122 inh: -2.8[16.7 µM]; E-sel inducer: 70.9*; CFTR F508del cor: -1.7; ERAP1 inh: 1.4

What do the screens show for `Nc1cccc(O)c1`?
GSIS activator: 9.7; DENV2 CPE: 21.4*; miR122 inh: 5.4; CFTR F508del cor: 2.0; ERAP1 inh: -0.1

What do the screens show for `COc1cccc(NC(=O)C[C@H]2CC[C@@H]3[C@@H](COc4ccc(NC(=O)c5ccccc5F)cc4C(=O)N3C)O2)c1`?
GSIS activator: -8.5; DENV2 CPE: 2.9; miR122 inh: 5.6[16.7 µM]; E-sel inducer: 0.2; CFTR F508del cor: 1.4; ERAP1 inh: 0.7

Results for Cc1ccc(S(=O)(=O)Nc2ccc3c(c2)C(=O)N([C@H](C)CO)C[C@H](C)[C@H](CN(C)Cc2ccc(C(F)(F)F)cc2)OCCCC[C@@H](C)O3)cc1 ?
GSIS activator: 7.8; DENV2 CPE: 26.5*; miR122 inh: 1.5[16.7 µM]; CFTR F508del cor: 3.9; ERAP1 inh: 1.6

Results for O=C(CN1CCOCC1)N1CC2(C1)[C@H](c1ccccc1)[C@@H](CO)N2Cc1ccccc1 ?
GSIS activator: 0.8; DENV2 CPE: 4.5; E-sel inducer: 0.1; CFTR F508del cor: -3.5; ERAP1 inh: -1.8

How did O=C(CCc1ccccc1)NNC(=O)c1ccccc1Cl do in these assays?
GSIS activator: 10.4; DENV2 CPE: -5.1; E-sel inducer: -0.1; CFTR F508del cor: 2.9; ERAP1 inh: 2.4

What do the screens show for `CC(=O)CSc1nc2c(c(=O)[nH]c(=O)n2C)n1Cc1ccccc1Cl`?
GSIS activator: 59.3*; DENV2 CPE: -2.3; miR122 inh: -9.0; CFTR F508del cor: 1.8; ERAP1 inh: -0.9

Results for CC(C)NC(=O)Nc1ccc2c(c1)CC(=O)N([C@@H](C)CO)C[C@H](C)[C@@H](CN(C)Cc1ccc(Cl)c(Cl)c1)O2 ?
GSIS activator: 2.0; DENV2 CPE: -1.6; miR122 inh: -0.2[16.7 µM]; E-sel inducer: -26.0; CFTR F508del cor: 0.4; ERAP1 inh: -0.7

What do the screens show for `O=C(/C=C/c1ccccc1)CCN1CCOCC1`?
GSIS activator: 52.4*; DENV2 CPE: 16.7; miR122 inh: 2.2; E-sel inducer: 0.2; CFTR F508del cor: -2.2; ERAP1 inh: 1.8

Results for CCN(C(=O)C12CC3CC(CC(C3)C1)C2)C1CCS(=O)(=O)C1 (stereo unspecified) ?
GSIS activator: 59.4*; DENV2 CPE: -0.5; miR122 inh: 1.6; E-sel inducer: 0.3; CFTR F508del cor: 0.0; ERAP1 inh: -5.5

Results for Clc1ccc2c(c1)-c1ccccc1C1=NCCN12 ?
DENV2 CPE: -6.5; CFTR F508del cor: 8.3*; ERAP1 inh: -2.8

How did COc1ccc(-c2cnc3c(NC=O)cc(-c4ccc(F)cc4)cn23)cc1OC do in these assays?
DENV2 CPE: -2.6; miR122 inh: 16.2; E-sel inducer: 0.4; CFTR F508del cor: 1.2; ERAP1 inh: 1.7

How did C[C@H]1CN([C@@H](C)CO)C(=O)c2cc(-c3ccc(F)cc3)cnc2O[C@H]1CN(C)C(=O)NC1CCCC1 do in these assays?
GSIS activator: -3.7; DENV2 CPE: 9.6; miR122 inh: -28.5[16.7 µM]; E-sel inducer: 0.1; CFTR F508del cor: -0.4; ERAP1 inh: 1.6
